# Results published in ChEMBL document CHEMBL1132199, “Carboxy-substituted cinnamides: a novel series of potent, orally active LTB4 receptor antagonists” (J Med Chem, 1999).
# Tests used:
# Leukotriene B4 receptor [1] = target: T1, Leukotriene B4 receptor (Homo sapiens, UniProt Q9NPC1+Q15722); assay: In vitro leukotriene B4 receptor binding potency determined by displacement of [3H]- LTB4 from human neutrophils (PMNs)
# Outline: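 Intact human neutrophils from citrated venous blood (HESPAN sedimentation, Ficoll-Paque, hypotonic lysis), 3 × 10⁶ cells in HBSS with 0.5 nM [³H]LTB₄ and compound, 20 min at 0 °C. Bound label collected by filtration, filters washed with ice-cold HBSS, then scintillation-counted. Nonspecific binding taken with 300 nM LTB₄. Compound stocks 10 mM in DMSO, final DMSO 0.35%.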
# Leukotriene B4 receptor [2] = target: T1, Leukotriene B4 receptor; assay: LTB4 receptor antagonistic activity as inhibition of LTB4-induced [Ca2+] release from human PMNs; assay type: functional
# Outline: (§1)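 Human neutrophils from citrated venous blood (HESPAN sedimentation, centrifugal elutriation) loaded with 0.2 μM Fura-2 AM for 30 min at 37 °C, then held at 2 × 10⁶ cells/mL. Ca²⁺ and Mg²⁺ added back at 37 °C; compound given 40 s before 1 nM LTB₄; fluorescence change followed. Ki = IC50/(1 + [LTB₄]/EC50 of LTB₄). Final DMSO 0.35%.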
# Mus musculus [3] = assay: Inhibition of Arachidonic acid (AA)-induced ear edema was determined at dosing of 0.5 hr challenge; expressed as myeloperoxide activity (MPO) at 1 mg/kg; 24/24; assay type: functional
# Mus musculus [4] = assay: Inhibition of Arachidonic acid (AA)-induced ear edema was determined at dosing of 17 hr challenge; expressed as myeloperoxide activity (MPO) at 3 mg/kg; 25/12; assay type: functional
# Mus musculus [5] = assay: Inhibition of Arachidonic acid (AA)-induced ear edema was determined at dosing of 17 hr challenge; expressed as myeloperoxide activity (MPO) at 10 mg/kg; 40/55; assay type: functional
# Mus musculus [6] = assay: Inhibition of Arachidonic acid (AA)-induced ear edema was determined at dosing of 0.5 h challenge; expressed as myeloperoxide activity (MPO) at 3 mg/kg; 39/58; assay type: functional
# Mus musculus [7] = assay: Inhibition of Arachidonic acid (AA)-induced ear edema was determined at dosing of 0.5 hr challenge; expressed as myeloperoxide activity (MPO) at 0.1 mg/kg; 21/15; assay type: functional
# Mus musculus [8] = assay: Inhibition of Arachidonic acid (AA)-induced ear edema was determined at dosing of 17 hr challenge; expressed as myeloperoxide activity (MPO) at 10 mg/kg; 1/1; assay type: functional
# Mus musculus [9] = assay: Inhibition of Arachidonic acid (AA)-induced ear edema was determined at dosing of 17 hr challenge; expressed as myeloperoxide activity (MPO) at 10 mg/kg; 27/0; assay type: functional
# Mus musculus [10] = assay: Inhibition of Arachidonic acid (AA)-induced ear edema was determined at dosing of 17 hr challenge; expressed as myeloperoxide activity (MPO) at 10 mg/kg; 59/67; assay type: functional
# Mus musculus [11] = assay: Inhibition of Arachidonic acid (AA)-induced ear edema was determined at dosing of 17 hr challenge; expressed as myeloperoxide activity (MPO) at 3 mg/kg; 44/53; assay type: functional
# Mus musculus [12] = assay: Inhibition of Arachidonic acid (AA)-induced ear edema was determined at dosing of 0.5 h challenge; expressed as myeloperoxide activity (MPO) at 1 mg/kg; 32/38; assay type: functional
# Mus musculus [13] = assay: Inhibition of Arachidonic acid (AA)-induced ear edema was determined at dosing of 0.5 hr challenge; expressed as myeloperoxide activity (MPO) at 3 mg/kg; 45/53; assay type: functional
# Mus musculus [14] = assay: Inhibition of Arachidonic acid (AA)-induced ear edema was determined at dosing of 0.5 hr challenge; expressed as myeloperoxide activity (MPO) at 1 mg/kg; 26/32; assay type: functional
# Mus musculus [15] = assay: Inhibition of Arachidonic acid (AA)-induced ear edema was determined at dosing of 17 hr challenge; expressed as myeloperoxide activity (MPO) at 10 mg/kg; 46/54; assay type: functional
# Mus musculus [16] = assay: Inhibition of Arachidonic acid (AA)-induced ear edema was determined at dosing of 0.5 hr challenge; expressed as myeloperoxide activity (MPO) at 3 mg/kg; 52/58; assay type: functional
# Mus musculus [17] = assay: Inhibition of Arachidonic acid (AA)-induced ear edema was determined at dosing of 17 hr challenge; expressed as myeloperoxide activity (MPO) at 3 mg/kg; 34/15; assay type: functional
# Mus musculus [18] = assay: Inhibition of Arachidonic acid (AA)-induced ear edema was determined at dosing of 17 hr challenge; expressed as myeloperoxide activity (MPO) at 10 mg/kg; 0/0; assay type: functional
# Mus musculus [19] = assay: Inhibition of Arachidonic acid (AA)-induced ear edema was determined at dosing of 0.5 hr challenge; expressed as myeloperoxide activity (MPO) at 0.1 mg/kg; 41/49; assay type: functional
# Mus musculus [20] = assay: Inhibition of Arachidonic acid (AA)-induced ear edema was determined at dosing of 0.5 hr challenge; expressed as myeloperoxide activity (MPO) at 1 mg/kg; 50/67; assay type: functional
# Mus musculus [21] = assay: Inhibition of Arachidonic acid (AA)-induced ear edema was determined at dosing of 0.5 hr challenge; expressed as myeloperoxide activity (MPO) at 3 mg/kg; 56/71; assay type: functional
# Mus musculus [22] = assay: Inhibition of Arachidonic acid (AA)-induced ear edema was determined at dosing of 17 hr challenge; expressed as myeloperoxide activity (MPO) at 10 mg/kg; 27/31; assay type: functional
# Mus musculus [23] = assay: Inhibition of Arachidonic acid (AA)-induced ear edema was determined at dosing of 0.5 hr AA challenge; expressed as myeloperoxide activity (MPO) at 1 mg/kg; 14/0; assay type: functional
# Mus musculus [24] = assay: Inhibition of Arachidonic acid (AA)-induced ear edema was determined at dosing of) 17 hr challenge; expressed as myeloperoxide activity (MPO) at 10 mg/kg; 33/2; assay type: functional
# Mus musculus [25] = assay: Inhibition of Arachidonic acid (AA)-induced ear edema was determined at dosing of 17 hr challenge; expressed as myeloperoxide activity (MPO) at 10 mg/kg; 19/30; assay type: functional
# [26] = target: Leukotriene B4 receptor 1 (Homo sapiens, UniProt Q15722); assay: Leukotriene B4 receptor antagonistic activity was measured by the inhibition of LTB4 induced [Ca2+] release from human PMNs; assay type: functional; outline: as §1
# Leukotriene B4 receptor 1, sequence (Q15722 whole entry): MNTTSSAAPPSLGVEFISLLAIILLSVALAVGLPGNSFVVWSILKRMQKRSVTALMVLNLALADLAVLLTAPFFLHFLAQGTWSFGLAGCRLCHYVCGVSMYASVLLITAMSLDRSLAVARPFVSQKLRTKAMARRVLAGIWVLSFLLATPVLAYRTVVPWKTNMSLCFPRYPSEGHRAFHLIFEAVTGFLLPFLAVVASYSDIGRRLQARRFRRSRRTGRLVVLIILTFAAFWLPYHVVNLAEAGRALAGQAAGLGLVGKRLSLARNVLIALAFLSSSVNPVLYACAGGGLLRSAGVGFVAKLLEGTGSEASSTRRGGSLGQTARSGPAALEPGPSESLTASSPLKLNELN
# Mus musculus [27] = assay: Inhibition of Arachidonic acid (AA)-induced ear edema was determined at dosing of 0.5 h challenge; expressed as myeloperoxide activity (MPO) at 1 mg/kg; 41/41; assay type: functional
# Mus musculus [28] = assay: Inhibition of Arachidonic acid (AA)-induced ear edema was determined at dosing of 17 h challenge; expressed as myeloperoxide activity (MPO) at 10 mg/kg; 55/55; assay type: functional
# Mus musculus [29] = assay: Inhibition of Arachidonic acid (AA)-induced ear edema was determined at dosing of 17 hr challenge; expressed as myeloperoxide activity (MPO) at 3 mg/kg; 29/26; assay type: functional
SMILES,IC50 (Leukotriene B4 receptor [1]) [nM],Ki (Leukotriene B4 receptor [2]) [nM],other results
CCN(CC)C(=O)CC(C)c1ccc(OC(C)c2ccccc2)cc1 (stereo not drawn),4300,,
CCN(CC)C(=O)/C=C(\C)c1ccc(CCc2ccccc2)c(OCC(=O)O)c1,56,7.7,Punch weight/MPO activity (Mus musculus [9]): 27
CCN(CC)C(=O)/C=C(\C)c1ccc(OCc2c(F)cccc2F)c(CC(=O)O)c1,87,22,Punch weight/MPO activity (Mus musculus [10]): <59; Punch weight/MPO activity (Mus musculus [11]): 44; Punch weight/MPO activity (Mus musculus [12]): <32; Punch weight/MPO activity (Mus musculus [13]): <45
CCN(CC)C(=O)/C=C(\C)c1ccc(OC(C)c2ccccc2)c(OCC(=O)O)c1 (stereo not drawn),50,9.1,Punch weight/MPO activity (Mus musculus [19]): <41; Punch weight/MPO activity (Mus musculus [20]): <50; Punch weight/MPO activity (Mus musculus [21]): <56; Punch weight/MPO activity (Mus musculus [22]): <27
CCN(CC)C(=O)/C=C(\C)c1ccc(OC(C)c2ccccc2)c(O)c1 (stereo not drawn),420,,
CCN(CC)C(=O)/C=C(\C)c1ccc(OC(c2ccccc2)c2ccccc2)c(OCC(=O)O)c1,64,5.2,Punch weight/MPO activity (Mus musculus [23]): 14
CCN(CC)C(=O)/C=C(\C)c1cc(OCC(=O)O)cc(OC(C)c2ccccc2)c1 (stereo not drawn),84,11.2,
CCCN(CCC)C(=O)/C=C(\C)c1ccc(OC(C)c2ccccc2)cc1 (stereo not drawn),1400,,
CCN(CC)C(=O)/C=C(\C)c1ccc(-c2ccccc2)cc1,> 10000,,
CCN(CC)C(=O)/C=C(\C)c1ccc(OC(C)C)cc1,> 10000,,
CCNC(=O)/C=C(\C)c1ccc(OC(C)c2ccccc2)cc1 (stereo not drawn),2000,,
CCN(CC)C(=O)/C=C(\C)c1ccc(O[C@@H](C)c2ccccc2)c(CC(=O)O)c1,39,,
CCN(CC)C(=O)/C=C/c1ccc(OC(C)c2ccccc2)cc1 (stereo not drawn),1600,,
CCN(CC)C(=O)/C=C(\C)c1ccc(OC(C)c2ccccc2)c(CCC(=O)O)c1 (stereo not drawn),48,,Ki [26]: 9.5 nM
CCN(CC)C(=O)/C=C(\C)c1ccc(OC(C)c2ccccc2)c(CC(=O)O)c1 (stereo not drawn),81,9.5,Punch weight/MPO activity (Mus musculus [27]): <41; Punch weight/MPO activity (Mus musculus [28]): <55; Punch weight/MPO activity (Mus musculus [29]): <29

# The next lines start with results.
IC50 (Leukotriene B4 receptor [1]) [nM],Ki (Leukotriene B4 receptor [2]) [nM],SMILES,other results
2400,,CCN(CC)C(=O)/C=C(\C)c1ccc(Oc2ccccc2)c(OCC(=O)O)c1,
128,81,CCN(CC)C(=O)/C=C(\C)c1ccc(OC(C)c2ccccc2)c(OCCC(=O)O)c1 (stereo not drawn),Punch weight/MPO activity (Mus musculus [3]): <24; Punch weight/MPO activity (Mus musculus [4]): <25; Punch weight/MPO activity (Mus musculus [5]): <40; Punch weight/MPO activity (Mus musculus [6]): <39; Punch weight/MPO activity (Mus musculus [7]): 21
34,26,CCN(CC)C(=O)/C=C(\C)c1ccc(SCc2ccccc2)c(OCC(=O)O)c1,Punch weight/MPO activity (Mus musculus [8]): 1
56,18,CCN(CC)C(=O)/C=C(\C)c1ccc(OCc2c(F)cccc2F)c(OCC(=O)O)c1,Punch weight/MPO activity (Mus musculus [14]): <26; Punch weight/MPO activity (Mus musculus [15]): <46; Punch weight/MPO activity (Mus musculus [16]): <52; Punch weight/MPO activity (Mus musculus [17]): <34
31,14,CCN(CC)C(=O)/C=C(\C)c1ccc(OCc2c(Cl)cccc2Cl)c(OCC(=O)O)c1,Punch weight/MPO activity (Mus musculus [18]): 0
884,,CCN(CC)C(=O)/C=C(\C)c1ccc(OC(C)c2ccccc2)c(C(=O)O)c1 (stereo not drawn),
5800,,C/C(=C\C(=O)N1CCCCC1)c1ccc(OC(C)c2ccccc2)cc1 (stereo not drawn),
67,16,CCN(CC)C(=O)/C=C(\C)c1ccc(OCc2ccccc2Cl)c(OCC(=O)O)c1,Punch weight/MPO activity (Mus musculus [24]): <33
119,27,CCN(CC)C(=O)/C=C(\C)c1ccc(OCc2ccccc2F)c(OCC(=O)O)c1,Punch weight/MPO activity (Mus musculus [25]): <19
182,82,CCN(CC)C(=O)/C=C(\C)c1ccc(OCc2ccccc2)c(OCC(=O)O)c1,
> 10000,,COc1ccc(C(=O)O)cc1NC(=O)/C=C(\C)c1ccc(OC(C)c2ccccc2)cc1 (stereo not drawn),
7900,,CCN(CC)C(=O)/C=C(\C)c1ccc(OCc2ccccc2)cc1,
2225,,CCN(CC)C(=O)/C=C(\C)c1ccc(OC(C)c2ccccc2)cc1OCC(=O)O (stereo not drawn),
216,,CCN(CC)C(=O)/C=C(\C)c1ccc(OC(C)c2ccccc2)c(OCCCC(=O)O)c1 (stereo not drawn),
744,,CCN(CC)C(=O)/C=C(\C)c1ccc(OC(C)c2ccccc2)cc1 (stereo not drawn),
536,,CCN(CC)C(=O)/C=C(\C)c1ccc(O[C@H](C)c2ccccc2)c(CC(=O)O)c1,
2100,,C/C(=C\C(=O)N(C)C)c1ccc(OC(C)c2ccccc2)cc1 (stereo not drawn),
1100,,C/C(=C\C(=O)N(C(C)C)C(C)C)c1ccc(OC(C)c2ccccc2)cc1 (stereo not drawn),
